Compound activity from PubChem.
aSyn 5UTR inh – MLPCN primary screen, SNCA 5' untranslated region | inhibition, % (tested at 7.5 µM) | alpha-synuclein 5'UTR reporter, inhibitor activity | 300,000 compounds, 0.82% hits | AID 1813, 2009; in the data active = inhibition above about 60%;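 note: H4 neuroglioblastoma cells stably carrying SNCA 5'UTR luciferase fusion; 0% = DMSO wells and 100% = positive control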
Jurkat NFkB inh – inhibitors of induced NF-kB luciferase reporter, primary screen, TCR NF-kB activation inhibitor project, cell-based, luminescence, uHTS. inhibition, % at 4 µM. AID 435003, 2010. Jurkat, PMA/ionomycin-induced NF-kB luciferase reporter. 330,000 compounds, 0.53% hits; in the data active = inhibition above about 50%
TAG inh – inhibitors of triacylglycerol accumulation, primary screen, cell-based, uHTS, fluorescence, H9c2; H9c2 cells, Nile Red lipid (TAG) fluorescence; cells loaded with 200 µM oleic acid; inhibition, % at 12.5 µM; 230,000 compounds, 0.66% hits;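 active = pattern-corrected inhibition of lipid staining of at least 50% with the nuclear-stain viability signal not falling by more than 50%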;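 note: 0% = DMSO wells and 100% = triacsin C control wells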
697 NFkB inh – inhibitors of PMA/ionomycin-induced NF-kB reporter, 697 cells, primary screen, B-cell NF-kB inhibitor project, cell-based, luminescence, uHTS; 697 B-cell NF-kB luciferase reporter, 16 h; inhibition, % at 4 µM; 330,000 compounds, 0.33% hits; in the data active = inhibition above about 35%
APP transl inh – inhibitors of APP translation via 5'UTR reporter, primary screen, APP 5'UTR luciferase, SH-SY5Y cells; SH-SY5Y APP 5'UTR-luciferase reporter, luminescence; inhibition, % at 2 µM; 190,000 compounds, 0.82% hits;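 active = inhibition above a set limit, derived from the sample mean plus 3 SD, cut at about 45% in these data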
Lipid droplet – inhibitors of hepatocyte lipid droplet formation, primary screen, imaging, high-throughput imaging, BODIPY stain. AML12 mouse hepatocytes, oleate lipid droplets. inhibition, % at 6.5 µM. 240,000 compounds, 0.4% hits;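 active = lipid droplet intensity inhibited by at least 50%, with more than 500 cells counted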
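Assay system: AML12 mouse liver cells | Compound: 6.5 µM single-point dosing | Schedule: Overnight exposure | Technique: Fluorescence imaging, 20x objective, two fields per well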
Starred values were filed as active, the others as inactive; ? = inconclusive; · = no result shown. Hits are enriched below; roughly 1.9% of the tested compounds scored in any of these assays.

SMILES	aSyn 5UTR inh	Jurkat NFkB inh	TAG inh	697 NFkB inh	APP transl inh	Lipid droplet
CN1CCN(c2cc(-c3cc(O)c4ncccc4c3)ccn2)CC1	·	14.0	76.6*	8.9	·	·
CC(C)n1cc(C#N)c(N)n1	·	·	2.7	·	·	·
CC(C)N1CCc2c(sc(NC(=O)c3ccc([N+](=O)[O-])o3)c2C(N)=O)C1	104.2*	38.5	109.7	-8.5	·	-37.1
O=C(Cn1nc2n(c1=O)-c1ccccc1SC2)N/N=C/c1ccncc1	12.7	11.8	1.3	19.2	·	13.3
COc1cc([C@H]2c3[nH]c4ccccc4c3C[C@H]3C(=O)N4[C@@H](c5cc(OC)c(OC)c(OC)c5)c5[nH]c6ccccc6c5C[C@H]4C(=O)N23)cc(OC)c1OC	32.7	3.0	50.1*	9.3	41.9	44.2
CC1CCCCN1c1ncnc(N)c1[N+](=O)[O-] (stereo unspecified)	15.1	-4.7	-11.4	-0.6	-0.4	-1.6
COc1ccccc1C=NN=C(NN=Cc1ccccc1OC)NN=Cc1ccccc1OC	·	·	56.5*	·	·	·
CCS(=O)(=O)c1ncc(Cl)c(C(=O)Nc2ccc(S(=O)(=O)N3CCCC(C)C3)cc2)n1 (stereo unspecified)	72.2*	18.9	·	-155.6	·	18.8
Cc1c(C(=O)OC2CCCCC2)[nH]c2c1C(=O)CC(C)(C)C2	-52.1	-33.2	12.2	-102.3	8.5	0.3
CC[C@@H](C)[C@H](CNC)NC[C@@H](Cc1cccc2ccccc12)NCCc1cccc(C(F)(F)F)c1	124.7*	25.2	135.0	9.1	·	2.4
COc1cc([N+](=O)[O-])ccc1NC(=O)Nn1cnnc1	6.2	3.7	-2.4	5.0	·	-0.7
CCOc1ccccc1CNC(=O)C1CCN(c2nnc(C)c3c(C)n(-c4ccc(C)cc4)nc23)CC1	78.0*	34.2	·	2.3	·	-5.9
CCCOc1ccc(-c2nnc(-c3ccco3)o2)cc1	64.7*	-73.1	·	-223.3	-103.6	·
COc1ccc(-c2nnc(NC(=O)c3ccc(S(=O)(=O)N4COCC4(C)C)cc3)o2)cc1	76.1*	-11.1	13.1	-53.2	33.1	·
CCN1CCN(Cc2ccc(NC(=O)c3ccc(C)c(NC(=O)c4ccno4)c3)cc2C(F)(F)F)CC1	67.1*	18.7	-1.1	7.6	·	23.8
C(=N\Nc1nc2ccccc2[nH]1)/c1cccc2cccnc12	73.4*	-51.1	66.7*	-88.5	·	1.5
NC(=O)c1ccsc1NC(=O)COC(=O)c1cc(Cl)ccc1O	-25.2	2.6	10.1	-3.8	·	·
O=C(Nc1ccccn1)c1onc2c1CCCC2	96.4*	-51.3	·	-118.1	-149.6	2.3
N#Cc1c(NC(=O)/C=C/c2ccco2)sc2c1CCCC2	26.1	·	·	·	92.6*	?
COCCN(C(=O)COC(=O)Cc1coc2cc3c(cc12)CCC3)c1c(N)n(Cc2ccccc2)c(=O)[nH]c1=O	10.9	3.6	-2.3	0.5	·	·
COc1ccc(N2C(=O)CC(Sc3nnc(-c4ccccc4)o3)C2=O)cc1 (stereo unspecified)	-3.2	-1.1	·	-26.8	45.7*	·
COc1ccc(Oc2ccc(/C=C/C(=O)c3ccc(O)cc3)cc2[N+](=O)[O-])cc1	-97.1	4.3	·	6.0	25.5	-36.7
C(C#CCCCCCCCCC[n+]1ccccc1)#CCCCCCCCCC[n+]1ccccc1	73.3*	·	-4.5	·	·	-54.5
O=C(Nc1nc2ccccc2[nH]1)c1ccccc1OC(F)F	0.5	-72.3	·	-176.3	·	1.4
CC(=O)Nc1sc2c(c1-c1nc3ccccc3s1)CN(C(C)C)CC2	·	35.2	78.3*	-5.0	·	·
SMILES	aSyn 5UTR inh	Jurkat NFkB inh	TAG inh	697 NFkB inh	APP transl inh	Lipid droplet
O=C(C#Cc1ccccc1)c1ccc([N+](=O)[O-])cc1	-95.4	-21.5	-14.2	-32.8	0.1	9.6
COc1ccccc1/C=C/C(=O)OCC(=O)NC1CCS(=O)(=O)C1 (stereo unspecified)	·	-5.3	-3.2	-7.1	·	·
Cc1ccccc1CNS(=O)(=O)c1csc(C(N)=O)c1	3.4	-3.0	·	-10.6	·	10.5
O=C(CC1(O)C(=O)N(Cc2cccc3ccccc23)c2ccccc21)c1cccnc1 (stereo unspecified)	0.6	-10.9	48.3	-21.3	55.8*	-8.2
CC(=O)N1CCc2c(sc(NC(=O)c3ccc([N+](=O)[O-])o3)c2C#N)C1	-4.7	·	83.5	·	62.2*	0.3
COCCNC(=O)c1cc(-c2cccc(OC)c2)on1	-85.1	-58.2	·	-22.2	-56.8	·
CN(C(=O)COC(=O)c1nc(Cl)c(Cl)c(Cl)c1Cl)C1CCS(=O)(=O)C1 (stereo unspecified)	-210.3	·	27.7	·	58.9*	-3.4
Cc1ccc(C2C(C#N)=C(N)Oc3cc(N)ccc32)cc1 (stereo unspecified)	9.0	-36.3	·	-3.8	·	7.6
CC(=O)Nc1ccc(/C(C)=N\NC(=O)c2ccc(-c3ccccc3)cc2)cc1	95.5*	-24.6	·	0.2	0.2	-39.7
O=C(NC(NC(=S)N1CCOCC1)C(Cl)(Cl)Cl)c1ccc(Cl)cc1 (stereo unspecified)	66.1*	37.9	·	26.0	9.6	14.3
CCOc1cc(/C=C(/C#N)C(=O)Nc2ccc(O)cc2)cc(Br)c1O	83.7*	32.1	46.5	3.5	-3.6	-149.8
Cc1[nH]c2c(C)cccc2c1CCNC(=O)c1ccc2c(c1[N+](=O)[O-])C(=O)c1ccccc1C2=O	-11.6	20.5	51.5*	-28.6	2.0	·
COc1cccc(NC(=O)c2ccccc2)c1	·	-58.4	7.7	-40.0	·	·
CCS(=O)(=O)c1ncc(Cl)c(C(=O)Nc2ccc(C)cc2)n1	-27.4	14.1	·	-62.9	·	-9.4
COc1cccc(N2C(N)=NC(N)=NC2(C)C)c1	95.9*	16.5	-1.5	-78.6	-9.1	·
C[C@@H](NCCCn1ccc(NC(=O)OCc2ccccc2)nc1=O)c1cccc2ccccc12	·	·	28.0	·	·	·
O=C(c1ccc(Cl)cc1)N1CCCCC(Sc2nnc(-c3ccc4c(c3)OCO4)o2)C1=O (stereo unspecified)	92.0*	42.2	-3.5	26.2	8.4	-3.4
O=C1NC(=O)/C(=C\c2ccc(OCc3cccc(C(=O)O)c3)c(Cl)c2)N1	69.9*	37.6	-18.0	-54.9	-78.7	2.8
CN1CCN(c2ccccc2NC(=O)c2ccc([N+](=O)[O-])o2)CC1	16.9	22.4	54.0*	-4.7	·	0.5
CCOc1ncccc1C(=O)N1CCN(c2cc(Cl)ccc2C)CC1	57.0	46.3	·	-1.2	90.8*	?
COc1ccccc1C(O)c1ncc(-c2cccc(C(F)(F)F)c2)[nH]1 (stereo unspecified)	·	·	-10.9	·	·	·
O=C(COc1ccc(S(=O)(=O)N2CCOCC2)cc1)NCCc1ccccc1	-9.2	13.4	-1.0	10.9	·	·
CCOC(=O)c1cnc2c(OC)cccc2c1N1CCN(c2ccccn2)CC1	47.3	3.0	-20.5	-23.4	5.1	4.2
Cc1c(C(=O)N2CCN(c3ccccc3)CC2)oc2c(F)cccc12	-13.3	-13.6	-13.7	-27.4	·	11.9
COc1ccc(-c2cnnc(N/N=C/c3c(C)nn(-c4ccccc4)c3Cl)n2)cc1	11.2	·	·	·	62.0*	10.7
Cc1c(Cc2ccc3c(c2)OCO3)sc(NC(=O)c2ccc3ccccc3c2)c1C(N)=O	-80.1	-18.5	20.0	3.1	-14.0	-11.1
